Measurements published in ChEMBL document CHEMBL1135065, “2-(anilinomethyl)imidazolines as alpha1A adrenergic receptor agonists: 2'-heteroaryl and 2'-oxime ether series” (Bioorg Med Chem Lett, 2002).

What was measured:
[1] = target: T1, Alpha-1D adrenergic receptor (Homo sapiens, UniProt P25100); assay: In vitro activation of human alpha-1D receptor expressed in rat-1 fibroblasts via calcium using mobilization through the Gq coupled PLC pathway as functional assay
T1 sequence (P25100 whole entry): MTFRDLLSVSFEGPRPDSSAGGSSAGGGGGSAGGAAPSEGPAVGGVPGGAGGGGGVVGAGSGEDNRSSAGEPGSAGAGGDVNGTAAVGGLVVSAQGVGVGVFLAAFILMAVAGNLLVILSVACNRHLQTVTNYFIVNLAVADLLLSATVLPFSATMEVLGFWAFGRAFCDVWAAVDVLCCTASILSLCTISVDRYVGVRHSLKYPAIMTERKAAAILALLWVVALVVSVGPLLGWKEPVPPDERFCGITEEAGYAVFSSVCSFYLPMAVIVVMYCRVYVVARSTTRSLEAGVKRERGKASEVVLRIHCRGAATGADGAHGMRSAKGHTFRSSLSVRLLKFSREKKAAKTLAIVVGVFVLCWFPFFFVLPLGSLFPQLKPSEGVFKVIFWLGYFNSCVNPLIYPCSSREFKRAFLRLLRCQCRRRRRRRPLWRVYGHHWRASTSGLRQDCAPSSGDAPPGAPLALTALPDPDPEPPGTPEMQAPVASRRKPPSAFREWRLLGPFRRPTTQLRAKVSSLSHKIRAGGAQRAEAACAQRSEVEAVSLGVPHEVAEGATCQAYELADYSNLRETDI
Summary of the method: (§1)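 Calcium mobilization via Gq/PLC was read by FLIPR with Calcium Green fluorescent dye. Eleven-point concentration–response curves, top concentration typically 5 µM, expressed as percent of the 40 µM phenylephrine response. Values are pEC50 and % maximal response, mean of at least two experiments.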

[2] = target: T2, Alpha-1A adrenergic receptor (Homo sapiens, UniProt P35348); assay: In vitro activation of human alpha-1A receptor expressed in rat-1 fibroblasts via calcium mobilization through the Gq coupled PLC pathway as functional assay; summary of the method: as §1
T2 sequence (P35348 whole entry): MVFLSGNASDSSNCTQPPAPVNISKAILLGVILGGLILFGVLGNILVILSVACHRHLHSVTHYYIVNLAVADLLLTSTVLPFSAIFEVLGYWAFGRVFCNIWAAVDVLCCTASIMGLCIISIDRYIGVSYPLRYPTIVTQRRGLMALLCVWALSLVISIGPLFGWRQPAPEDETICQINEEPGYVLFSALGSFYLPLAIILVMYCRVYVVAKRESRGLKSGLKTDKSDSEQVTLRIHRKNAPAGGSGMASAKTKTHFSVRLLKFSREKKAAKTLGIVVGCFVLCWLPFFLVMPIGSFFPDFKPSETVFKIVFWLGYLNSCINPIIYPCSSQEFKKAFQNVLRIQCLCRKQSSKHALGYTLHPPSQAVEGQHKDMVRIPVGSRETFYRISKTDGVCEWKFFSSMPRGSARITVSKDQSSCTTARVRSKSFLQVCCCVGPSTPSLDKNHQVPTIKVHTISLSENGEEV

[3] = target: T3, Alpha-1B adrenergic receptor (Homo sapiens, UniProt P35368); assay: In vitro activation of human Alpha-1B receptor expressed in rat-1 fibroblasts via calcium mobilization through the Gq coupled PLC pathway as functional assay
T3 sequence (P35368 whole entry): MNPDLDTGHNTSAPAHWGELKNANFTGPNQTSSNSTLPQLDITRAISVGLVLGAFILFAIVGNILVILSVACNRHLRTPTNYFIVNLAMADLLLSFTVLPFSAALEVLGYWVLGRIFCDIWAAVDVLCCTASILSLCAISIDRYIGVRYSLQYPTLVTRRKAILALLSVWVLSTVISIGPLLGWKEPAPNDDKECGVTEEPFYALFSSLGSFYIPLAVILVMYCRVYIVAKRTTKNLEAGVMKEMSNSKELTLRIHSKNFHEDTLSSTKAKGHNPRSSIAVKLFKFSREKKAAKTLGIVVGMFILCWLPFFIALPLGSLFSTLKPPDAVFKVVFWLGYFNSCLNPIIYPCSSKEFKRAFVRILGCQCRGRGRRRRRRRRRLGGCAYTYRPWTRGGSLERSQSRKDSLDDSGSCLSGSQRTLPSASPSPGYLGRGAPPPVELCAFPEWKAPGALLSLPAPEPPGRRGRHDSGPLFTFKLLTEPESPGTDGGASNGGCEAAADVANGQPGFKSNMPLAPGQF

[4] = target: T4, Alpha-1A adrenergic receptor (Homo sapiens) (UniProt P35348); assay: In vitro human alpha-1A receptor activation determined via calcium mobilization through the Gq coupled PLC pathway in rat-1 fibroblasts as percent maximum of phenylephrine response; type: functional
T4 sequence (whole entry): T2 sequence (P35348 whole entry)
Summary of the method: as §1, with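 “Human α1A (clone #137–12) or α1D (clone #16–7) adrenoceptor stably expressed in Rat-1 fibroblasts. Calcium mobilization” for “Calcium mobilization”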

[5] = target: T2, Alpha-1A adrenergic receptor; assay: In vitro binding affinity against human Alpha-1A adrenergic receptor expressed in rat-1 fibroblasts cells; type: cell-based, Fibroblast
Summary of the method: (§2)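 Radioligand binding on membranes from Rat-1 fibroblasts expressing human α1A, α1B or α1D adrenoceptor. Affinity reported as pIC50, mean of at least two experiments.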

[6] = target: T3, Alpha-1B adrenergic receptor; assay: In vitro binding affinity against human Alpha-1B adrenergic receptor expressed in rat-1 fibroblasts; summary of the method: as §2
[7] = target: T1, Alpha-1D adrenergic receptor; assay: In vitro binding affinity against human Alpha-1D adrenergic receptor expressed in rat-1 fibroblasts; summary of the method: as §2

Row | SMILES | EC50 [1] | EC50 [2] | EC50 [3] | Max [4] | IC50 [5] | IC50 [6] | IC50 [7]
1 | c1ccc(-c2cnccn2)c(NCC2=NCCN2)c1 | 182 nM | 4.57 nM | 339 nM | – | – | – | –
2 | Cc1nc(-c2ccccc2NCC2=NCCN2)co1 | > 5010 nM | 324 nM | > 5010 nM | – | – | – | –
3 | c1coc(-c2ccccc2NCC2=NCCN2)c1 | 16.2 nM | 0.468 nM | 6.31 nM | – | – | – | –
4 | Cc1cccnc1-c1ccccc1NCC1=NCCN1 | > 100000 nM | 24.5 nM | > 100000 nM | – | – | – | –
5 | c1ccc(-c2ncco2)c(NCC2=NCCN2)c1 | 5.01 nM | 0.661 nM | 1.62 nM | – | 45.7 nM | 447 nM | 40.7 nM
6 | FC(F)(F)c1cccnc1-c1ccccc1NCC1=NCCN1 | > 100000 nM | 676 nM | > 100000 nM | – | – | – | –
7 | c1csc(-c2ccccc2NCC2=NCCN2)c1 | 18.2 nM | 2.24 nM | 5.75 nM | – | – | – | –
8 | Cc1ccc(-c2ccccc2NCC2=NCCN2)o1 | > 2000 nM | 2.69 nM | 46.8 nM | – | – | – | –
9 | Cc1ccc(-c2ccccc2NCC2=NCCN2)s1 | > 100000 nM | 36.3 nM | > 100000 nM | – | – | – | –
10 | c1cnc(-c2ccccc2NCC2=NCCN2)nc1 | 81.3 nM | 10 nM | 77.6 nM | – | 191 nM | 2190 nM | 417 nM
11 | Nc1nccc(-c2ccccc2NCC2=NCCN2)n1 | 28.8 nM | 42.7 nM | > 5010 nM | – | – | – | –
12 | Cc1nc(-c2ccccc2NCC2=NCCN2)no1 | > 5010 nM | 724 nM | 676 nM | – | – | – | –
13 | c1ccc(-c2cnco2)c(NCC2=NCCN2)c1 | > 5010 nM | 17.4 nM | > 5010 nM | – | 457 nM | 229 nM | 295 nM
14 | c1ccc(-c2ccccc2NCC2=NCCN2)nc1 | 41.7 nM | 6.76 nM | 30.2 nM | – | 81.3 nM | 589 nM | 117 nM
15 | c1ccc(-c2ccno2)c(NCC2=NCCN2)c1 | 2.88 nM | 0.794 nM | 3.72 nM | – | 35.5 nM | 132 nM | 38 nM
16 | c1ccc(-c2cnoc2)c(NCC2=NCCN2)c1 | > 100000 nM | 45.7 nM | > 100000 nM | – | – | – | –

The remaining lines, values ahead:

Row | EC50 [1] | EC50 [2] | EC50 [3] | Max [4] | IC50 [5] | IC50 [6] | IC50 [7] | SMILES
17 | > 5010 nM | 87.1 nM | > 5010 nM | 141% | – | – | – | CC/C(=N/OC)c1ccccc1NCC1=NCCN1
18 | > 100000 nM | 3.31 nM | > 100000 nM | 112% | – | – | – | CC/C(=N\OC)c1ccccc1NCC1=NCCN1
19 | > 5010 nM | 51.3 nM | > 5010 nM | 94% | 282 nM | 162 nM | 42.7 nM | CO/N=C/c1ccccc1NCC1=NCCN1
20 | > 5010 nM | 661 nM | > 5010 nM | – | – | – | – | Cc1noc(-c2ccccc2NCC2=NCCN2)n1
21 | 49 nM | 0.851 nM | 112 nM | – | – | – | – | Cc1ccsc1-c1ccccc1NCC1=NCCN1
22 | > 100000 nM | 38.9 nM | 95.5 nM | – | – | – | – | Cc1cc(-c2ccccc2NCC2=NCCN2)on1
23 | > 5010 nM | 4.47 nM | 69.2 nM | – | – | – | – | Cc1nc(-c2ccccc2NCC2=NCCN2)cs1
24 | > 5010 nM | 110 nM | > 5010 nM | – | – | – | – | Cc1ncc(-c2ccccc2NCC2=NCCN2)o1
25 | > 100000 nM | 15.1 nM | > 100000 nM | – | 191 nM | 324 nM | 347 nM | Cc1ncoc1-c1ccccc1NCC1=NCCN1
26 | > 5010 nM | 20.9 nM | > 5010 nM | 92% | – | – | – | CO/N=C(\C)c1ccccc1NCC1=NCCN1
27 | > 5010 nM | 52.5 nM | > 5010 nM | 102% | – | – | – | CCO/N=C(\C)c1ccccc1NCC1=NCCN1
